# Assay results collected from several papers.
# Each line is one published result; the experiments were not run side by side.
# Target: Alpha-2B adrenergic receptor (ADRA2B, Homo sapiens, UniProt P18089)
# Tested at: 10 µM
# Sequence (P18089 1-450, as in one of the studies): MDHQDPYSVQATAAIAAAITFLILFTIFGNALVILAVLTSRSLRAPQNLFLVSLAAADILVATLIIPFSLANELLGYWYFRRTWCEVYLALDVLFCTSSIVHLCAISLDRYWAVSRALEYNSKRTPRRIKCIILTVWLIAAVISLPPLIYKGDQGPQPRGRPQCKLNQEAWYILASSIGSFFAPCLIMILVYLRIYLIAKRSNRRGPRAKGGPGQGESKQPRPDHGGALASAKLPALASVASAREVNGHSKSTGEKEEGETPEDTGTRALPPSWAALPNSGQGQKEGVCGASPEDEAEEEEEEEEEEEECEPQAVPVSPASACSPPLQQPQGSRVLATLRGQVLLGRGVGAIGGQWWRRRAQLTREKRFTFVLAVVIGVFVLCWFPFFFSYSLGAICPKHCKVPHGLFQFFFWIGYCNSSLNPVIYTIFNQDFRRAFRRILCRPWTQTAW
Compound,effect on,technique,inhibition [%]
O=[N+]([O-])C1=Cc2cc(I)ccc2OC1C(F)(F)F (stereo not drawn),ligand displacement,radioligand,66
Oc1cccc(Nc2nc(-c3ccc(F)cc3F)cs2)c1,cell-free assay,,-29.7
CN(C)C(=O)Cn1cc(-c2nc(C3(c4ccc(-c5cnc(N)nc5)cc4)CC3)no2)cn1,cell-free assay,,-3.57
CCCNc1nc2ccccc2n1Cc1ccc(Cl)cc1,ligand displacement,,83
O=C1c2ccccc2C(=O)N1CC#Cc1ccc2c(c1)C=C([N+](=O)[O-])C(C(F)(F)F)O2 (stereo not drawn),ligand displacement,radioligand,70
N#Cc1cc(Cn2c(N3CCCC3)nc3ccccc32)ccc1F,ligand displacement,,18.7
O=C(NNS(=O)(=O)c1ccccc1F)c1cc(F)cc(-c2ccccn2)c1,cell-free assay,,-3.78
COc1cc(NC(C)=O)c(Cl)cc1C(=O)Nc1nccs1,cell-free assay,,-12.7
CCN(CC)c1ccc(C2Nc3ccc(C(=O)c4ccccc4)cc3NC3=C2C(=O)CC(C)(C)C3)cc1 (stereo not drawn),ligand displacement,radioligand,-8
